Assay results as given in publication PMC8259413 (Biochemistry, 2015).

Key:
[1] = target: binary Pol β complex (Pol β/sngDNA) (Homo sapiens, UniProt P06746); experiment: NMR lineshape analysis; assay type: binding, rat
Outline: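 It was titrated with Mg²⁺-containing nonhydrolyzable matching (0–2:1) or mismatching (0.15–4.6:1) dNTP analogue, followed by ¹H–¹⁵N TROSY/HSQC. Resonances resolved in both dimensions throughout were fitted to a two-state model for koff and KD.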

[2] = target: Pol β binary complex (Pol β/sngDNA) (Rattus norvegicus, UniProt P06766); assay type: binding; conditions: for ΔH of binding (ITC) / ΔS of binding (ITC): binding to Pol β binary complex, 23 °C
Outline: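 Binary complex formed with 20-mer single-nucleotide-gapped duplex DNA (DNA:protein ~1.5:1). Ligands were nonhydrolyzable α,β-imido dNTP analogues, titrated in matched buffer (50 mM HEPES, 100 mM NaCl, 5 mM MgCl₂, 2 mM DTT, pH 7.4) at 1000 rpm with 250 s between injections. Matching analogue: 0.2 mM into 0.013 mM complex. Mismatching analogue: 6 mM into 0.106 mM complex.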

| SMILES | koff (NMR lineshape analysis) ([1]; two-state model, global fit of nine residues, 23 °C) [s⁻¹] | ΔH of binding (ITC) [2] [kcal/mol] | ΔS of binding (ITC) [2] [J/mol−K] | fold greater koff than that measured for the matching nucleotide ([1]; NMR line shape data) | kex of nucleotide binding/dissociation within the binding cavity ([1]; in the presence of 3.0 mM dApNHpp, estimated) [s⁻¹] | fold weaker binding than the matching nucleotide ([2]; based upon ITC data) |
| --- | --- | --- | --- | --- | --- | --- |
| Nc1ccn([C@H]2C[C@H](O)[C@@H](COP(=O)(O)NP(=O)(O)OP(=O)(O)O)O2)c(=O)n1 [dCpNHpp, 2′-Deoxycytidine-5′-[(α,β)-imido]triphosphate] | 5.1 | 22.2 ± 0.24 | 432 ± 5 | – | – | – |
| Nc1ncnc2c1ncn2[C@H]1C[C@H](O)[C@@H](COP(=O)(O)NP(=O)(O)OP(=O)(O)O)O1 [dApNHpp, 2′-deoxyadenosine-5′[(α,β)-imido]triphosphate] | – | 8.84 ± 2.2 | 195 ± 32 | approximately 50 fold | ~7000 | approximately 300 fold |
